Data published in ChEMBL document CHEMBL1821590, “Novel dihydropyrimidines and its pyrazole derivatives: synthesis and pharmacological screening” (Eur J Med Chem, 2011).
≈ marks a conversion by molar mass, not a printed value.

What was measured:
Type in all cases: functional
[1] = Antioxidant activity assessed as inhibition of lipid peroxidation using egg lecithin liposomes incubated for 1 hr
Outline: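 Egg lecithin (3 mg/mL, phosphate buffer pH 7.4) sonicated 10 min to form liposomes. Sample or ascorbic acid (12.5–100 µg/mL) added. Peroxidation induced with FeCl3 and L-ascorbic acid, 1 h at 37 °C. Stopped with HCl/TCA/TBA/BHA, boiled 15 min, centrifuged, supernatant read at 532 nm. Triplicate. % inhibition vs control. IC50 derived.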

[2] = system: Metaphire posthuma; test: Anthelmintic activity against Pheretima posthuma assessed as time taken for parasite death at 0.5% w/v
Outline: (§1)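 Earthworms (Pheretima posthuma, spelled Perituma posthuma in text) exposed to test compounds at 0.1, 0.2 and 0.5% w/v. Albendazole served as standard, with an untreated control. Paralysis was recorded as the time until worms became motionless, then time to death was recorded, in minutes. Each value is the mean of three determinations with S.D.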

[3] = system: Candida albicans; test: Antimicrobial activity against Candida albicans at 50 ug/ml by paper disc method; settings: read-out: IZ
Outline: (§2)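 Paper disc method against A. niger and C. albicans, with compounds at 25, 50 and 100 µg/mL. Amphotericin-B as standard.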

[4] = system: Bacillus subtilis; test: Antimicrobial activity against Bacillus subtilis at 100 ug/ml by agar plate diffusion technique; settings: read-out: IZ
Outline: (§3)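 Agar plate diffusion against E. coli, P. aeruginosa, S. aureus and B. subtilis, with compounds at 25, 50 and 100 µg/mL. Streptomycin as standard.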

[5] = system: Pseudomonas aeruginosa; test: Antimicrobial activity against Pseudomonas aeruginosa at 100 ug/ml by agar plate diffusion technique; settings: read-out: IZ; outline: as §3
[6] = system: Candida albicans; test: Antimicrobial activity against Candida albicans at 25 ug/ml by paper disc method; settings: read-out: IZ; outline: as §2
[7] = Antioxidant activity assessed as hydrogen peroxide scavenging activity after 10 mins
Outline: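 H2O2 (20 mM) in PBS pH 7.4. 1 mL of sample or ascorbic acid in methanol (12.5–100 µg/mL) added to 2 mL H2O2 solution. A230 read after 10 min. % inhibition = [1 − (Vt/Vc)] × 100. Triplicate, averaged. IC50 derived from % inhibition across concentrations.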

[8] = system: Metaphire posthuma; test: Anthelmintic activity against Pheretima posthuma assessed as time taken for complete parasite paralysis at 0.1% w/v
Outline: (§4)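 Earthworms (Pheretima posthuma) exposed to test solutions at 0.1, 0.2 and 0.5% w/v; time in minutes to complete paralysis (worms motionless) recorded. Albendazole as standard. Mean of three determinations ± S.D.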

[9] = system: Staphylococcus aureus; test: Antimicrobial activity against Staphylococcus aureus at 100 ug/ml by agar plate diffusion technique; settings: read-out: IZ; outline: as §3
[10] = system: Metaphire posthuma; test: Anthelmintic activity against Pheretima posthuma assessed as time taken for complete parasite paralysis at 0.2% w/v; outline: as §4
[11] = system: Pseudomonas aeruginosa; test: Antimicrobial activity against Pseudomonas aeruginosa at 50 ug/ml by agar plate diffusion technique; settings: read-out: IZ; outline: as §3
[12] = system: Escherichia coli; test: Antimicrobial activity against Escherichia coli at 50 ug/ml by agar plate diffusion technique; settings: read-out: IZ; outline: as §3
[13] = system: Staphylococcus aureus; test: Antimicrobial activity against Staphylococcus aureus at 50 ug/ml by agar plate diffusion technique; settings: read-out: IZ; outline: as §3
[14] = system: Aspergillus niger; test: Antimicrobial activity against Aspergillus niger at 50 ug/ml by paper disc method; settings: read-out: IZ; outline: as §2
[15] = Antioxidant activity assessed as potassium ferricyanide ion reducing power after 20 mins
Outline: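 Oyaizu method. Samples or ascorbic acid in DMF (12.5–100 µg/mL) mixed with 0.2 M phosphate buffer pH 6.6 and 1% potassium ferricyanide, 20 min at 50 °C. 10% TCA added, centrifuged. Supernatant mixed with water and 0.1% FeCl3, read at 700 nm. % = [(Vt/Vc) − 1] × 100. IC50 derived.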

[16] = system: Candida albicans; test: Antimicrobial activity against Candida albicans at 100 ug/ml by paper disc method; settings: read-out: IZ; outline: as §2
[17] = system: Bacillus subtilis; test: Antimicrobial activity against Bacillus subtilis at 50 ug/ml by agar plate diffusion technique; settings: read-out: IZ; outline: as §3
[18] = system: Metaphire posthuma; test: Anthelmintic activity against Pheretima posthuma assessed as time taken for complete parasite paralysis at 0.5% w/v; outline: as §4
[19] = system: Bacillus subtilis; test: Antimicrobial activity against Bacillus subtilis at 25 ug/ml by agar plate diffusion technique; settings: read-out: IZ; outline: as §3
[20] = system: Staphylococcus aureus; test: Antimicrobial activity against Staphylococcus aureus at 25 ug/ml by agar plate diffusion technique; settings: read-out: IZ; outline: as §3
[21] = Antioxidant activity assessed as nitric oxide radical scavenging activity after 150 mins
Outline: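 10 mM sodium nitroprusside (4 mL), PBS pH 7.4 (1 mL) and sample or ascorbic acid in DMSO (1 mL, 12.5–100 µg/mL), incubated 150 min at 25 °C. Nitrite detected with sulphanilic acid (5 min) then naphthylethylenediamine (30 min, diffused light). Read at […]. Triplicate. % inhibition = [1 − (Vt/Vc)] × 100. IC50 derived from it.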

[22] = system: Pseudomonas aeruginosa; test: Antimicrobial activity against Pseudomonas aeruginosa at 25 ug/ml by agar plate diffusion technique; settings: read-out: IZ; outline: as §3
[23] = system: Aspergillus niger; test: Antimicrobial activity against Aspergillus niger at 100 ug/ml by paper disc method; settings: read-out: IZ; outline: as §2
[24] = Antiinflammatory activity assessed as inhibition of albumin denaturation at 100 ug/ml by UV-visible spectrophotometry
Outline: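 Compounds dissolved in minimal DMF, diluted in PBS pH 7.4 (final DMF <2.5%). 1 mL test solution (100 µg/mL) plus 1 mL 1% albumin in PBS, 15 min at 27 ± 1 °C, then heated 10 min at 60 ± 1 °C. After cooling, turbidity read at 660 nm. % inhibition = [(Vt/Vc) − 1] × 100 against a no-drug control. Triplicate, averaged. Diclofenac standard.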

[25] = system: Aspergillus niger; test: Antimicrobial activity against Aspergillus niger at 25 ug/ml by paper disc method; settings: read-out: IZ; outline: as §2
[26] = system: Escherichia coli; test: Antimicrobial activity against Escherichia coli at 25 ug/ml by agar plate diffusion technique; settings: read-out: IZ; outline: as §3
[27] = system: Metaphire posthuma; test: Anthelmintic activity against Pheretima posthuma assessed as time taken for parasite death at 0.2% w/v; outline: as §1
[28] = system: Metaphire posthuma; test: Anthelmintic activity against Pheretima posthuma assessed as time taken for parasite death at 0.1% w/v; outline: as §1
[29] = system: Escherichia coli; test: Antimicrobial activity against Escherichia coli at 100 ug/ml by agar plate diffusion technique; settings: read-out: IZ; outline: as §3

## CCOC(=O)c1cnn(-c2nc(-c3cccc(OC)c3OC)c(C#N)c(=O)n2C)c1N
[1]
  IC50: 57 µg/mL (≈ 134 µM)
[2]
  Time: 52.69 min
[3]
  zone of inhibition at 50 µg/mL: 13.5 mm
[4]
  zone of inhibition at 100 µg/mL: 19.2 mm
[5]
  zone of inhibition at 100 µg/mL: 17.4 mm
[6]
  zone of inhibition at 25 µg/mL: 9.41 mm
[7]
  IC50: 67 µg/mL (≈ 158 µM)
[8]
  Time: 75.14 min
[9]
  zone of inhibition at 100 µg/mL: 18.7 mm
[10]
  Time: 55.1 min
[11]
  zone of inhibition at 50 µg/mL: 12.3 mm
[12]
  zone of inhibition at 50 µg/mL: 12.4 mm
[13]
  zone of inhibition at 50 µg/mL: 14.1 mm
[14]
  zone of inhibition at 50 µg/mL: 12.1 mm
[15]
  IC50: 54 µg/mL (≈ 127 µM)
[16]
  zone of inhibition at 100 µg/mL: 17 mm
[17]
  zone of inhibition at 50 µg/mL: 15.1 mm
[18]
  Time: 43.9 min
[19]
  zone of inhibition at 25 µg/mL: 11.6 mm
[20]
  zone of inhibition at 25 µg/mL: 10.3 mm
[21]
  IC50: 69 µg/mL (≈ 163 µM)
[22]
  zone of inhibition at 25 µg/mL: 9.9 mm
[23]
  zone of inhibition at 100 µg/mL: 18.9 mm
[24]
  inhibition: 33.9%
[25]
  zone of inhibition at 25 µg/mL: 10.8 mm
[26]
  zone of inhibition at 25 µg/mL: 10.3 mm
[27]
  Time: 62.12 min
[28]
  Time: 87.55 min
[29]
  zone of inhibition at 100 µg/mL: 16.2 mm

## CCOC(=O)c1cnn(-c2nc(-c3ccccc3Cl)c(C#N)c(=O)n2C)c1N
[1]
  IC50: 102 µg/mL (≈ 256 µM)
[2]
  Time: 51.7 min
[3]
  zone of inhibition at 50 µg/mL: 14.9 mm
[4]
  zone of inhibition at 100 µg/mL: 26.2 mm
[5]
  zone of inhibition at 100 µg/mL: 23.9 mm
[6]
  zone of inhibition at 25 µg/mL: 11.5 mm
[7]
  IC50: 98 µg/mL (≈ 246 µM)
[8]
  Time: 58.08 min
[9]
  zone of inhibition at 100 µg/mL: 24.3 mm
[10]
  Time: 42.05 min
[11]
  zone of inhibition at 50 µg/mL: 16.3 mm
[12]
  zone of inhibition at 50 µg/mL: 20.5 mm
[13]
  zone of inhibition at 50 µg/mL: 18.3 mm
[14]
  zone of inhibition at 50 µg/mL: 15.1 mm
[15]
  IC50: 78 µg/mL (≈ 196 µM)
[16]
  zone of inhibition at 100 µg/mL: 20.2 mm
[17]
  zone of inhibition at 50 µg/mL: 17.2 mm
[18]
  Time: 46.18 min
[19]
  zone of inhibition at 25 µg/mL: 13.4 mm
[20]
  zone of inhibition at 25 µg/mL: 14.6 mm
[21]
  IC50: 93 µg/mL (≈ 233 µM)
[22]
  zone of inhibition at 25 µg/mL: 12.2 mm
[23]
  zone of inhibition at 100 µg/mL: 22.4 mm
[24]
  inhibition: 74.2%
[25]
  zone of inhibition at 25 µg/mL: 12.2 mm
[26]
  zone of inhibition at 25 µg/mL: 13.2 mm
[27]
  Time: 57.5 min
[28]
  Time: 72.26 min
[29]
  zone of inhibition at 100 µg/mL: 26.9 mm

## Cn1c(NN)nc(-c2ccc(Cl)cc2)c(C#N)c1=O
[1]
  IC50: 46 µg/mL (≈ 167 µM)
[2]
  Time: 42.54 min
[3]
  zone of inhibition at 50 µg/mL: 15.7 mm
[4]
  zone of inhibition at 100 µg/mL: 24.1 mm
[5]
  zone of inhibition at 100 µg/mL: 14.9 mm
[6]
  zone of inhibition at 25 µg/mL: 12.8 mm
[7]
  IC50: 41 µg/mL (≈ 149 µM)
[8]
  Time: 42.1 min
[9]
  zone of inhibition at 100 µg/mL: 20.6 mm
[10]
  Time: 40.13 min
[11]
  zone of inhibition at 50 µg/mL: 10.2 mm
[12]
  zone of inhibition at 50 µg/mL: 10.9 mm
[13]
  zone of inhibition at 50 µg/mL: 15.5 mm
[14]
  zone of inhibition at 50 µg/mL: 16.8 mm
[15]
  IC50: 44 µg/mL (≈ 160 µM)
[16]
  zone of inhibition at 100 µg/mL: 17.3 mm
[17]
  zone of inhibition at 50 µg/mL: 16 mm
[18]
  Time: 37.67 min
[19]
  zone of inhibition at 25 µg/mL: 10.2 mm
[20]
  zone of inhibition at 25 µg/mL: 11.2 mm
[21]
  IC50: 59 µg/mL (≈ 214 µM)
[22]
  zone of inhibition at 25 µg/mL: 7.64 mm
[23]
  zone of inhibition at 100 µg/mL: 21.4 mm
[24]
  inhibition: 61.2%
[25]
  zone of inhibition at 25 µg/mL: 14.6 mm
[26]
  zone of inhibition at 25 µg/mL: 8.18 mm
[27]
  Time: 46.45 min
[28]
  Time: 58.3 min
[29]
  zone of inhibition at 100 µg/mL: 12.4 mm
